Source: ChEMBL document CHEMBL1177882, “Novel bisstyryl derivatives of bakuchiol: targeting oral cavity pathogens” (2010)
≈ marks a conversion by molar mass, not a printed value. Calls of active or inactive are those of the source. The calls are words filed in the database; no cut-off is given here.

Columns and labels:
Actinomyces viscosus [1] = test: Antibacterial activity against Actinomyces viscosus ATCC 15987 after 24 hrs by broth microdilution method; conditions: ATCC 15987, 24 h
Prevotella intermedia [2] = test: Antibacterial activity against Prevotella intermedia ATCC 25611 after 48 hrs by broth microdilution method; format: functional; conditions: ATCC 25611, 48 h
Procedure, shortened: (§1)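 Broth microdilution MIC for obligate anaerobes, run in their growth media (Wilkins–Chalgren for F. nucleatum and P. intermedia; supplemented Todd Hewitt broth for P. gingivalis). Inoculum suspended in Brucella broth, final 5 × 10^6 cfu/ml. Twofold dilutions, final 0.12–128 µg/ml. Incubated anaerobically (90% N2/5% H2/5% CO2) at 37 °C for 48 h; MIC is the lowest concentration without turbidity.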

Streptococcus sanguinis [3] = test: Antibacterial activity against Streptococcus sanguinis ATCC 10556 after 24 hrs by broth microdilution method; conditions: ATCC 10556, 24 h
Streptococcus mutans [4] = test: Antibacterial activity against Streptococcus mutans ATCC 25175 assessed as inhibition of biofilm formation after 18 hrs; format: functional
Procedure, shortened: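 Single-species S. mutans biofilm grown in flat-bottom polystyrene wells, BHI with 2% sucrose, 6 × 10^7 cfu/ml final, compound twofold 0.12–128 µg/ml, 18 h at 37 °C in 5% CO2. Wells rinsed with PBS pH 7.2, methanol-fixed, stained with 0.1% crystal violet, eluted in 95% ethanol, A595 read. % inhibition relative to untreated control; MBIC50 is the lowest concentration giving ≥50% inhibition.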

Actinomyces viscosus [5] = test: Antibacterial activity against Actinomyces viscosus ATCC 15987 after 48 hrs by broth microdilution method; format: functional; conditions: ATCC 15987, 48 h
Streptococcus mutans [6] = test: Antibacterial activity against Streptococcus mutans ATCC 25175 assessed as increase of cell membrane permeability at 2 time MIC after 60 mins propidium iodide staining by flow cytometry; format: functional, organism-based
Procedure, shortened: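 Overnight BHI culture of S. mutans washed into 50 mmol/l sodium phosphate pH 7.1 (~1 × 10^9 cfu/ml), diluted 1:20 into buffer with compound at 2 × MIC. Incubated 60 min at room temperature; aliquots diluted in buffer and stained with propidium iodide at 10 µg/ml final on ice. The percentage of PI-stained cells was measured by flow cytometry.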

Streptococcus mutans [7] = test: Ratio of compound MIC to bakuchiol MIC for Streptococcus mutans ATCC 25175; format: functional
Streptococcus sanguinis [8] = test: Ratio of compound MIC to bakuchiol MIC for Streptococcus sanguinis ATCC 10556; format: functional
Porphyromonas gingivalis [9] = test: Antibacterial activity against Porphyromonas gingivalis ATCC 33277 after 48 hrs by broth microdilution method; format: functional; conditions: ATCC 33277, 48 h
Procedure, shortened: as §1

Streptococcus mutans [10] = test: Antibacterial activity against Streptococcus mutans ATCC 25175 assessed as 280 nm absorbing material release at 2 time MIC after 60 mins by spectrophotometric analysis; format: functional, organism-based
Procedure, shortened: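 S. mutans prepared in 50 mmol/l phosphate pH 7.1 (~1 × 10^9 cfu/ml) was exposed to compound at 2 × MIC for 60 min at 37 °C. Supernatant taken after centrifugation (10,000 g, 10 min) and read at A280. Release is expressed as % of a total-release control made by lysozyme treatment (100 µg/ml, 60 min, 37 °C) plus sonication.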

Streptococcus sanguinis [11] = test: Antibacterial activity against Streptococcus sanguinis ATCC 10556 after 48 hrs by broth microdilution method; format: functional; conditions: ATCC 10556, 48 h
Fusobacterium nucleatum [12] = test: Antibacterial activity against Fusobacterium nucleatum ATCC 10953 after 48 hrs by broth microdilution method; format: functional; conditions: ATCC 10953, 48 h
Procedure, shortened: as §1

Prevotella intermedia [13] = test: Ratio of compound MIC to bakuchiol MIC for Prevotella intermedia ATCC 25611; format: functional
Fusobacterium nucleatum [14] = test: Ratio of compound MIC to bakuchiol MIC for sFusobacterium nucleatum ATCC 10953; format: functional
Streptococcus mutans [15] = test: Antibacterial activity against Streptococcus mutans ATCC 25175 after 24 hrs by broth microdilution method; conditions: ATCC 25175, 24 h
Streptococcus mutans [16] = test: Antibacterial activity against Streptococcus mutans ATCC 25175 after 48 hrs by broth microdilution method; format: functional; conditions: ATCC 25175, 48 h
Porphyromonas gingivalis [17] = test: Ratio of compound MIC to bakuchiol MIC for Porphyromonas gingivalis ATCC 33277; format: functional
Actinomyces viscosus [18] = test: Ratio of compound MIC to bakuchiol MIC for Actinomyces viscosus ATCC 15987; format: functional
Streptococcus mutans [19] = test: Antibacterial activity against Streptococcus mutans ATCC 25175 assessed as decrease in cell viability at 2 time MIC after 60 mins by serial dilution method relative to control; format: functional
Procedure, shortened: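 S. mutans suspension from an 18 h culture (~1 × 10^9 cfu/ml) diluted 1:20 into phosphate buffer containing compound at 2 × MIC. Incubated 60 min at 37 °C, then serially diluted in saline and plated on BHI agar. Colonies counted after 48 h at 37 °C in 5% CO2; viability given as CFU/ml relative to untreated cells.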

SMILES | MIC (Actinomyces viscosus [1]) [µg/mL] | MBC (Prevotella intermedia [2]) [µg/mL] | MIC (Prevotella intermedia [2]) [µg/mL] | MIC (Streptococcus sanguinis [3]) [µg/mL] | MBC (Actinomyces viscosus [5]) [µg/mL] | Activity (Streptococcus mutans [6]) | MBC (Porphyromonas gingivalis [9]) [µg/mL] | MIC (Porphyromonas gingivalis [9]) [µg/mL] | Activity (Streptococcus mutans [10]) | MBC (Streptococcus sanguinis [11]) [µg/mL] | MBC (Fusobacterium nucleatum [12]) [µg/mL] | MIC (Fusobacterium nucleatum [12]) [µg/mL] | MIC (Streptococcus mutans [15]) [µg/mL] | MBC (Streptococcus mutans [16]) [µg/mL] | Activity (Streptococcus mutans [19]) | also measured
COc1ccc(/C=C/[C@](C)(/C=C/c2ccc(O)cc2)CCC=C(C)C)cc1 | 0.5 (≈ 1.38 µM) | 1 (≈ 2.76 µM) | 0.5 (≈ 1.38 µM) | 0.5 (≈ 1.38 µM) | 1 (≈ 2.76 µM) | Active | 0.5 (≈ 1.38 µM) | 0.25 (≈ 0.69 µM) | Active | 1 (≈ 2.76 µM) | 32 (≈ 88.3 µM) | 16 (≈ 44.1 µM) | 0.5 (≈ 1.38 µM) | 1 (≈ 2.76 µM) | >80% | MBIC50 (Streptococcus mutans [4]): 1 µg/mL; Ratio (Streptococcus mutans [7]): 2; Ratio (Streptococcus sanguinis [8]): 2; Ratio (Prevotella intermedia [13]): 2; Ratio (Fusobacterium nucleatum [14]): 2; Ratio (Porphyromonas gingivalis [17]): 2; Ratio (Actinomyces viscosus [18]): 2
CC(C)=CCC[C@@](C)(/C=C/c1ccc(N)cc1)/C=C/c1ccc(O)cc1 | 2 (≈ 5.76 µM) | 4 (≈ 11.5 µM) | 2 (≈ 5.76 µM) | 2 (≈ 5.76 µM) | 2 (≈ 5.76 µM) | – | 2 (≈ 5.76 µM) | 1 (≈ 2.88 µM) | – | 4 (≈ 11.5 µM) | > 128 | > 128 | 2 (≈ 5.76 µM) | 4 (≈ 11.5 µM) | – | –
C=C[C@@](C)(/C=C/c1ccc(O)c([N+](=O)[O-])c1)CCC=C(C)C | 128 (≈ 425 µM) | 128 (≈ 425 µM) | 64 (≈ 212 µM) | 128 (≈ 425 µM) | > 128 | – | 32 (≈ 106 µM) | 32 (≈ 106 µM) | – | > 128 | > 128 | > 128 | 64 (≈ 212 µM) | 128 (≈ 425 µM) | – | –
CCCOc1ccc(/C=C/[C@@](C)(/C=C/c2ccc(O)cc2)CCC=C(C)C)cc1Cl | 32 (≈ 75.3 µM) | 32 (≈ 75.3 µM) | 16 (≈ 37.6 µM) | 16 (≈ 37.6 µM) | 64 (≈ 151 µM) | – | 4 (≈ 9.41 µM) | 4 (≈ 9.41 µM) | – | 32 (≈ 75.3 µM) | 128 (≈ 301 µM) | 64 (≈ 151 µM) | 32 (≈ 75.3 µM) | 8 (≈ 18.8 µM) | – | –
C=C[C@@](C)(/C=C/c1ccc(OC)cc1)CCC=C(C)C | > 128 | > 128 | > 128 | > 128 | > 128 | Active | 32 (≈ 118 µM) | 32 (≈ 118 µM) | Active | > 128 | > 128 | > 128 | > 128 | > 128 | inactive | –
C=C[C@@](C)(/C=C/c1ccc(O)cc1)CCC=C(C)C [BAKUCHIOL] | 1 (≈ 3.9 µM) | 2 (≈ 7.8 µM) | 1 (≈ 3.9 µM) | 1 (≈ 3.9 µM) | 2 (≈ 7.8 µM) | Active | 1 (≈ 3.9 µM) | 1 (≈ 3.9 µM) | Active | 2 (≈ 7.8 µM) | 64 (≈ 250 µM) | 32 (≈ 125 µM) | 1 (≈ 3.9 µM) | 2 (≈ 7.8 µM) | >80% | MBIC50 (Streptococcus mutans [4]): 4 µg/mL
C=C[C@@](C)(/C=C/c1ccc(O)cc1)CCC1OC1(C)C (stereo partly drawn) | 64 (≈ 235 µM) | 128 (≈ 470 µM) | 64 (≈ 235 µM) | 128 (≈ 470 µM) | 128 (≈ 470 µM) | – | 64 (≈ 235 µM) | 32 (≈ 117 µM) | – | > 128 | > 128 | > 128 | 128 (≈ 470 µM) | > 128 | – | –
C=C[C@@](C)(/C=C/c1ccc(O)cc1)CC/C=C(/C)C=O | 32 (≈ 118 µM) | 64 (≈ 237 µM) | 32 (≈ 118 µM) | 32 (≈ 118 µM) | 64 (≈ 237 µM) | – | 16 (≈ 59.2 µM) | 16 (≈ 59.2 µM) | – | 64 (≈ 237 µM) | 64 (≈ 237 µM) | 32 (≈ 118 µM) | 64 (≈ 237 µM) | 128 (≈ 473 µM) | – | –
